# Assay results taken from ChEMBL document CHEMBL3046702, “Herbicidal, plant growth inhibitory, and cytotoxic activities of bismuthines containing aromatic heterocycles” (J Agric Food Chem, 2003).
# Active and inactive are the calls of the source. The rule behind the calls is not given here.
# What was measured:
# Phaseolus vulgaris = test: Herbicidal activity against Phaseolus vulgaris assessed as inhibition of mitochondrial oxygen uptake; format: functional, organism-based; conditions: read-out: I50
# Artemia salina = test: Toxicity in Artemia salina (brine shrimp) larvae assessed as mortality; format: organism-based; conditions: in vivo
# Method in brief: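 Brine shrimp lethality test on *Artemia salina* larvae, run across several concentrations up to a top level of 1000 µM. Mortality was scored at each concentration, and LC50 values in µM were derived from the concentration–mortality data.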
# Lactuca sativa [1] = test: Herbicidal activity against Lactuca sativa var.Roman (lettuce) assessed as inhibition of seed germination after 48 hr; format: functional, organism-based; conditions: read-out: I50
# Trifolium pratense [2] = test: Herbicidal activity against Trifolium pratense var. Kenland (red clover) assessed as inhibition of seed respiration during germination after 72 hr by polarographic analysis; format: functional, organism-based
# Method in brief: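 Red clover seeds were exposed to the bismuthines during germination, with respiration followed over the imbibition time. Values were taken at 72 h as the concentration giving 50% inhibition of seed respiration, using means of three experiments.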
# Trifolium pratense [3] = test: Herbicidal activity against Trifolium pratense var. Kenland (red clover) assessed as inhibition of seed germination after 48 hr; format: functional, organism-based; conditions: read-out: I50
# Lolium multiflorum [4] = test: Herbicidal activity against Lolium multiflorum var. Gulf (Italian ryegrass) assessed as inhibition of seed germination after 48 hr; format: functional, organism-based; conditions: read-out: I50
# Lolium multiflorum [5] = test: Herbicidal activity against Lolium multiflorum var. Gulf (Italian ryegrass) seedlings assessed as shoot length rate at 3 uM after 48 hr relative to control; format: functional, organism-based
# Method in brief: (§1)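 Italian ryegrass seedlings grown with 0, 0.5, 1, 3, 5, 7.5 or 10 µM of each bismuthine. Shoot and root lengths were measured at 48 h and expressed as a percentage of the average untreated control length.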
# Lactuca sativa [6] = test: Herbicidal activity against Lactuca sativa var.Roman (lettuce) seedlings assessed as root length at 75 uM after 120 hr (reference value: 18 to 19 mm); format: functional, organism-based
# Lolium multiflorum [7] = test: Herbicidal activity against Lolium multiflorum var. Gulf (Italian ryegrass) seedlings assessed as shoot length rate at 10 uM after 48 hr relative to control; format: functional, organism-based; method in brief: as §1
# Lolium multiflorum [8] = test: Herbicidal activity against Lolium multiflorum var. Gulf (Italian ryegrass) seedlings assessed as root length rate at 5 uM after 48 hr relative to control; format: functional, organism-based; method in brief: as §1
# Lolium multiflorum [9] = test: Herbicidal activity against Lolium multiflorum var. Gulf (Italian ryegrass) seedlings assessed as shoot length rate at 5 uM after 48 hr relative to control; format: functional, organism-based; method in brief: as §1
# Lactuca sativa [10] = test: Herbicidal activity against Lactuca sativa var.Roman (lettuce) seedlings assessed as shoot length at 75 uM after 120 hr (reference value: 27 to 31 mm); format: functional, organism-based
# Lolium multiflorum [11] = test: Herbicidal activity against Lolium multiflorum var. Gulf (Italian ryegrass) seedlings assessed as root length rate at 3 uM after 48 hr relative to control; format: functional, organism-based; method in brief: as §1
# Lactuca sativa [12] = test: Herbicidal activity against Lactuca sativa var.Roman (lettuce) seedlings assessed as root length at 25 uM after 120 hr (reference value: 18 to 19 mm); format: functional, organism-based
# Lolium multiflorum [13] = test: Herbicidal activity against Lolium multiflorum var. Gulf (Italian ryegrass) seedlings assessed as root length rate at 1 uM after 48 hr relative to control; format: functional, organism-based; method in brief: as §1
# Lolium multiflorum [14] = test: Herbicidal activity against Lolium multiflorum var. Gulf (Italian ryegrass) seedlings assessed as shoot length rate at 1 uM after 48 hr relative to control; format: functional, organism-based; method in brief: as §1
# Lactuca sativa [15] = test: Herbicidal activity against Lactuca sativa var.Roman (lettuce) seedlings assessed as seed germination rate at 0.5 uM after 48 hr relative to control; format: functional, organism-based
# Lolium multiflorum [16] = test: Herbicidal activity against Lolium multiflorum var. Gulf (Italian ryegrass) seedlings assessed as shoot length rate at 0.5 uM after 48 hr relative to control; format: functional, organism-based; method in brief: as §1
# Lactuca sativa [17] = test: Herbicidal activity against Lactuca sativa var.Roman (lettuce) seedlings assessed as seed germination rate at 5 uM after 48 hr relative to control; format: functional, organism-based
# Lactuca sativa [18] = test: Herbicidal activity against Lactuca sativa var.Roman (lettuce) seedlings assessed as shoot length at 10 uM after 120 hr (reference value: 27 to 31 mm); format: functional, organism-based
# Physalis ixocarpa = test: Herbicidal activity against Physalis ixocarpa assessed as inhibition of seed respiration during germination after 72 hr by polarographic analysis; format: functional, organism-based
# Lactuca sativa [19] = test: Herbicidal activity against Lactuca sativa var.Roman (lettuce) seedlings assessed as shoot length at 5 uM after 120 hr (reference value: 27 to 31 mm); format: functional, organism-based
# [20] = tested on: Radical scavenging activity; test: Antioxidant activity assessed as DPPH free radical scavenging activity at 5 to 100 uM after 30 min by spectrophotometric analysis; format: functional
# Method in brief: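 DPPH reduction by the compounds was read spectrophotometrically at 517 nm after 30 min. 100% DMSO served as the blank and quercetin as the reference scavenger.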
# Lactuca sativa [21] = test: Herbicidal activity against Lactuca sativa var.Roman (lettuce) seedlings assessed as root length at 50 uM after 120 hr (reference value: 18 to 19 mm); format: functional, organism-based
# [22] = tested on: Radical scavenging activity; test: Antioxidant activity assessed as DPPH free radical scavenging activity at 5 to 100 uM after 30 min by TLC autographic assay; format: functional
# Lolium multiflorum [23] = test: Herbicidal activity against Lolium multiflorum var. Gulf (Italian ryegrass) seedlings assessed as shoot length rate at 7.5 uM after 48 hr relative to control; format: functional, organism-based; method in brief: as §1
# Lolium multiflorum [24] = test: Herbicidal activity against Lolium multiflorum var. Gulf (Italian ryegrass) seedlings assessed as root length rate at 7.5 uM after 48 hr relative to control; format: functional, organism-based; method in brief: as §1
# Lactuca sativa [25] = test: Herbicidal activity against Lactuca sativa var.Roman (lettuce) seedlings assessed as seed germination rate at 7.5 uM after 48 hr relative to control; format: functional, organism-based
# Lolium multiflorum [26] = test: Herbicidal activity against Lolium multiflorum var. Gulf (Italian ryegrass) assessed as inhibition of seed respiration during germination after 72 hr by polarographic analysis; format: functional, organism-based
# Lactuca sativa [27] = test: Herbicidal activity against Lactuca sativa var.Roman (lettuce) seedlings assessed as shoot length at 50 uM after 120 hr (reference value: 27 to 31 mm); format: functional, organism-based
# Lactuca sativa [28] = test: Herbicidal activity against Lactuca sativa var.Roman (lettuce) seedlings assessed as seed germination rate at 1 uM after 48 hr relative to control; format: functional, organism-based
# Lolium multiflorum [29] = test: Herbicidal activity against Lolium multiflorum var. Gulf (Italian ryegrass) seedlings assessed as root length rate at 0.5 uM after 48 hr relative to control; format: functional, organism-based; method in brief: as §1
# Lactuca sativa [30] = test: Herbicidal activity against Lactuca sativa var.Roman (lettuce) seedlings assessed as seed germination rate at 10 uM after 48 hr relative to control; format: functional, organism-based
# Lactuca sativa [31] = test: Herbicidal activity against Lactuca sativa var.Roman (lettuce) seedlings assessed as root length at 10 uM after 120 hr (reference value: 18 to 19 mm); format: functional, organism-based
# Lactuca sativa [32] = test: Herbicidal activity against Lactuca sativa var.Roman (lettuce) seedlings assessed as inhibition of seed germination at 5 uM after 48 hr; format: functional, organism-based
# Lactuca sativa [33] = test: Herbicidal activity against Lactuca sativa var.Roman (lettuce) seedlings assessed as growth inhibition at 5 uM after 120 hr; format: functional, organism-based
# Lactuca sativa [34] = test: Herbicidal activity against Lactuca sativa var.Roman (lettuce) seedlings assessed as root length at 5 uM after 120 hr (reference value: 18 to 19 mm); format: functional, organism-based
# Lactuca sativa [35] = test: Herbicidal activity against Lactuca sativa var.Roman (lettuce) seedlings assessed as shoot length at 25 uM after 120 hr (reference value: 27 to 31 mm); format: functional, organism-based
# Lactuca sativa [36] = test: Herbicidal activity against Lactuca sativa var.Roman (lettuce) seedlings assessed as seed germination rate at 3 uM after 48 hr relative to control; format: functional, organism-based
# Lolium multiflorum [37] = test: Herbicidal activity against Lolium multiflorum var. Gulf (Italian ryegrass) seedlings assessed as root length rate at 10 uM after 48 hr relative to control; format: functional, organism-based; method in brief: as §1
substance,measurement,setting,value
TRIS(2-THIENYL)BISMUTH [listing 1 of 2 here],IC50,Phaseolus vulgaris,35 µM
same,LC50,Artemia salina,> 1000 µM
same,IC50,Lactuca sativa [1],49.7 µM
same,IC50,Trifolium pratense [2]; read-out: I50,13.5 µM
same,IC50,Trifolium pratense [3],12.4 µM
same,IC50,Lolium multiflorum [4],36 µM
TRIS(2-THIENYL)BISMUTH [listing 2 of 2 here],Activity,Lolium multiflorum [5],71%
same,Activity,Lactuca sativa [6],0 mm
same,Activity,Lolium multiflorum [7],37%
same,Activity,Lolium multiflorum [8],76%
same,Activity,Lolium multiflorum [9],75%
same,Activity,Lactuca sativa [10],0 mm
same,Activity,Lolium multiflorum [11],52%
same,Activity,Lactuca sativa [12],3 mm
same,Activity,Lolium multiflorum [13],88%
same,Activity,Lolium multiflorum [14],82%
same,Activity,Lactuca sativa [15],90%
same,inhibition,Trifolium pratense [2],Dose-dependent effect
same,Activity,Lolium multiflorum [16],84%
same,Activity,Lactuca sativa [17],80%
same,Activity,Lactuca sativa [18],9 mm
same,inhibition,Physalis ixocarpa,Active
same,Activity,Lactuca sativa [19],33 mm
same,Activity,[20],Active
same,Activity,Lactuca sativa [21],2 mm
same,Activity,[22],inactive
same,Activity,Lolium multiflorum [23],46%
same,Activity,Lolium multiflorum [24],50%
same,Activity,Lactuca sativa [25],70%
same,inhibition,Lolium multiflorum [26],inactive
same,Activity,Lactuca sativa [27],5 mm
same,Activity,Lactuca sativa [28],90%
same,Activity,Lolium multiflorum [29],70%
same,Activity,Lactuca sativa [30],60%
same,Activity,Lactuca sativa [31],5 mm
same,inhibition,Lactuca sativa [32],Active
same,inhibition,Lactuca sativa [33],30%
same,Activity,Lactuca sativa [34],36 mm
same,Activity,Lactuca sativa [35],7 mm
same,Activity,Lactuca sativa [36],85%
same,Activity,Lolium multiflorum [37],30%
